These results are taken from ChEMBL document CHEMBL1144570, “C6-(N,N-butyl-methyl-heptanamide) derivatives of estrone and estradiol as inhibitors of type 1 17beta-hydroxysteroid dehydrogenase: Chemical synthesis and biological evaluation” (2007).

Calls of active or inactive are those of the source. The rule behind the calls is not given here.

For the first assay, the target named is T1, 17-beta-hydroxysteroid dehydrogenase type 1 (Homo sapiens) (UniProt P14061).
T1 sequence (whole entry): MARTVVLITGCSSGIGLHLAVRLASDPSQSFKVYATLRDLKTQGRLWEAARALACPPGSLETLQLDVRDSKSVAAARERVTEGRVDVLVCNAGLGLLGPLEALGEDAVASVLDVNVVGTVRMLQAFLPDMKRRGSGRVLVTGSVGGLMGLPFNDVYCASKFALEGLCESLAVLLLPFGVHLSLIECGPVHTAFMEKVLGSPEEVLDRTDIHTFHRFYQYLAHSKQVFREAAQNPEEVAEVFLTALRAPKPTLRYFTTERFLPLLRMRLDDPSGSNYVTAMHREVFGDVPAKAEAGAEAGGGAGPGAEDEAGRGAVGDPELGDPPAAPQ
Put plainly: Inhibition of 17beta-HSD1 over-expressed in intact T47D cells at 1 uM.
Settings: not given
The assay is classed as cell-based. Summed up: (§1)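 Intact T-47D cells, which express endogenous type 1 17β-HSD, were seeded at 3×10^4 cells/well in proliferation assay medium. After 48 h, [4-14C]-E1 (60 nM) and inhibitor in ethanol (0.5% v/v) were added in fresh medium for 24 h. Labelled E1 and E2 were extracted and quantified. Values are the mean of two experiments in triplicate, SD < ±5%.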
Broadly, the inhibition is the relative decrease from the control value, in per cent. The molecule `CCCCN(C)C(=O)CCCCCS[C@@H]1C[C@@H]2[C@H](CC[C@]3(C)[C@@H](O)CC[C@@H]23)c2ccc(O)cc21` returned an inhibition of 82%.

In the next assay the test system is T47D. Put plainly: Increase in cell growth of estrogen-starved ER expressing T47D cells at 10 nM relative to control after 10 days. The class given is functional, Homo sapiens.
Settings: not given
The gist of the method: (§2)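 Cells were moved to medium with insulin (50 ng/mL) and 5% dextran-coated charcoal-treated FBS to remove estrogens, then seeded at 3000 cells/well. After 48 h, inhibitor dilutions in growth medium were added, with medium replaced every 2 days. Cells were grown 10 days in triplicate. Growth was read with the CellTiter 96 AQueous assay and expressed as % of control (100%).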
With `C[C@]12CC[C@@H]3c4ccc(O)cc4CC[C@H]3[C@@H]1CC[C@@H]2O` [ESTRADIOL], the Activity is 3.

A further assay addresses T1, 17-beta-hydroxysteroid dehydrogenase type 1 (Homo sapiens). Put plainly: Inhibition of 17beta-HSD1 over-expressed in homogenated HEK293 cells at 0.1 uM. The assay is classed as cell-based.
Settings: not given
Summed up: (§3)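 Homogenate of HEK-293 cells overexpressing type 1 17β-HSD. Reductive conversion of E1 (100 nM) to E2 with NADH cofactor. Percent inhibition from one run in triplicate, SD < ±5%.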
As to `CCCCN(C)C(=O)CCCCCS[C@@H]1C[C@@H]2[C@H](CC[C@]3(C)[C@@H](O)CC[C@@H]23)c2ccc(O)cc21`, the inhibition was found to be 33%.

Another assay concerns MCF7. Put plainly: Increase in cell growth of estrogen-starved ER expressing MCF7 cells at 10 nM relative to control after 10 days.
Settings: not given
The assay is classed as functional, Homo sapiens. Summed up: as §2
`C[C@]12CC[C@@H]3c4ccc(O)cc4CC[C@H]3[C@@H]1CC[C@@H]2O` [ESTRADIOL] yielded an Activity of 1.8.

The next assay deals with T1, 17-beta-hydroxysteroid dehydrogenase type 1 (Homo sapiens). Put plainly: Inhibition of 17beta-HSD1 over-expressed in intact HEK293 cells at 0.1 uM. The class given is cell-based.
Settings: not given
The gist of the method: (§4)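 Transfected HEK-293 cells expressing type 1 17β-HSD were plated at 5000 cells/well. Inhibitors were added in ethanol and incubated 24 h. [4-14C]-E1 (60 nM) was then added for 15 min. Labelled E1 and E2 were extracted from the medium and quantified. Values are the mean of five experiments in quadruplicate, SD < ±8%.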
Take `CCCCN(C)C(=O)CCCCCS[C@@H]1C[C@@H]2[C@H](CC[C@]3(C)[C@@H](O)CC[C@@H]23)c2ccc(O)cc21`: the inhibition turned out to be 11%.

For the next assay, the target named is T2, 3-keto-steroid reductase/17-beta-hydroxysteroid dehydrogenase 7 (Homo sapiens) (UniProt P56937).
T2 sequence (whole entry): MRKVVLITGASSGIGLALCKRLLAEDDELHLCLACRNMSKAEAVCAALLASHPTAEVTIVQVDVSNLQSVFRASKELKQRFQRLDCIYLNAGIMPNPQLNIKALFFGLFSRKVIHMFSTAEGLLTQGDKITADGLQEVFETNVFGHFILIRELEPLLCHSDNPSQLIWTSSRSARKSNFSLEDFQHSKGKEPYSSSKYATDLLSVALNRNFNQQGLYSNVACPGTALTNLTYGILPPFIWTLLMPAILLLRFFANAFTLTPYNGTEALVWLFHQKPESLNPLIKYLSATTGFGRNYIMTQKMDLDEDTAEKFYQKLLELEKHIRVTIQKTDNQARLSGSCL
Put plainly: Inhibition of 17beta-HSD7 over-expressed in intact HEK293 cells at 1 uM. The assay is classed as cell-based.
Settings: not given
The gist of the method:
(§5)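 Intact transfected HEK-293 cells expressing type 7 17β-HSD. Inhibition of reductive conversion of E1 (60 nM) to E2. One run in triplicate, SD < ±5%.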
The molecule `CCCCN(C)C(=O)CCCCCS[C@@H]1C[C@@H]2[C@H](CC[C@]3(C)[C@@H](O)CC[C@@H]23)c2ccc(O)cc21` returned an inhibition of 9%.

The target of the next assay is T1, 17-beta-hydroxysteroid dehydrogenase type 1 (Homo sapiens). Put plainly: Inhibition of 17beta-HSD1 overexpressed in homogenated HEK293 cells at 1 uM. The assay is classed as cell-based.
Settings: not given
Summed up:
as §3
Take `CCCCN(C)C(=O)CCCCCS[C@@H]1C[C@@H]2[C@H](CC[C@]3(C)[C@@H](O)CC[C@@H]23)c2ccc(O)cc21`: the inhibition was determined as 74%.

For another assay the target is unchanged. Put plainly: Inhibition of 17beta-HSD1 over-expressed in intact HEK293 cells.
Settings: not given
The assay is classed as cell-based. Summed up: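 Transfected HEK-293 cells overexpressing type 1 17β-HSD, plated at 5000 cells/well, given ethanolic inhibitor solutions and incubated 24 h. [4-14C]-E1 (60 nM) then added for 15 min. Labelled E1 and E2 extracted from medium and quantified, giving percent inhibition of E1→E2 reduction at 10, 1 and 0.1 μM. Mean of five experiments in quadruplicate.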
For the molecule `C[C@]12CC[C@H]3C(=CCc4cc(O)ccc43)[C@@H]1CC[C@@H]2O`, the result was inactive.
Take `C[C@]12CC[C@@H]3c4ccc(O)cc4C=C[C@H]3[C@@H]1CC[C@@H]2O`: the result was inactive.
Same read-out and setting: to `C[C@]12CC[C@@H]3c4ccc(O)cc4[C@H](O)C[C@H]3[C@@H]1CC[C@@H]2O` belongs “inactive”.
As to `C[C@]12CC[C@@H]3c4ccc(O)cc4C(=O)C[C@H]3[C@@H]1CC[C@@H]2O`, the result was inactive.

A further assay shares this target. Put plainly: Inhibition of 17beta-HSD1 over-expressed in intact HEK293 cells at 10 uM. The class given is cell-based.
Settings: not given
Summed up: as §4
Consider `CCCCN(C)C(=O)CCCCCS[C@@H]1C[C@@H]2[C@H](CC[C@]3(C)[C@@H](O)CC[C@@H]23)c2ccc(O)cc21`, for which the inhibition is 63%.

Another assay has as its system T47D. Put plainly: Increase in cell growth of estrogen-starved ER expressing T47D cells at 1 uM relative to control after 10 days. The conditions noted are these: Homo sapiens. The class given is functional, cell-based. The gist of the method: as §2
As to `CCCCN(C)C(=O)CCCCCS[C@@H]1C[C@@H]2[C@H](CC[C@]3(C)[C@@H](O)CC[C@@H]23)c2ccc(O)cc21`, the outcome was Active.

A further assay concerns the target T1, 17-beta-hydroxysteroid dehydrogenase type 1 (Homo sapiens). Put plainly: Inhibition of 17beta-HSD1 over-expressed in intact HEK293 cells at 1 uM.
Settings: not given
The class given is cell-based. The gist of the method: as §4
`CCCCN(C)C(=O)CCCCCS[C@@H]1C[C@@H]2[C@H](CC[C@]3(C)[C@@H](O)CC[C@@H]23)c2ccc(O)cc21` yielded an inhibition of 45%.

A further assay has as its system T47D. Put plainly: Increase in cell growth of estrogen-starved ER expressing T47D cells at 0.1 uM relative to control after 10 days. The assay is classed as functional, Homo sapiens.
Settings: not given
The gist of the method:
as §2
Turning to `CCCCN(C)C(=O)CCCCCS[C@@H]1C[C@@H]2[C@H](CC[C@]3(C)[C@@H](O)CC[C@@H]23)c2ccc(O)cc21`, the Activity is recorded as 2.3.

The target of another assay is T1, 17-beta-hydroxysteroid dehydrogenase type 1 (Homo sapiens). Put plainly: Inhibition of 17beta-HSD1 over-expressed in intact T47D cells at 10 uM. The class given is cell-based.
Settings: not given
The gist of the method: as §1
The molecule `CCCCN(C)C(=O)CCCCCS[C@@H]1C[C@@H]2[C@H](CC[C@]3(C)[C@@H](O)CC[C@@H]23)c2ccc(O)cc21` displayed an inhibition of 95%.

A further assay deals with T3, Very-long-chain 3-oxoacyl-CoA reductase (Homo sapiens) (UniProt Q53GQ0).
T3 sequence (whole entry): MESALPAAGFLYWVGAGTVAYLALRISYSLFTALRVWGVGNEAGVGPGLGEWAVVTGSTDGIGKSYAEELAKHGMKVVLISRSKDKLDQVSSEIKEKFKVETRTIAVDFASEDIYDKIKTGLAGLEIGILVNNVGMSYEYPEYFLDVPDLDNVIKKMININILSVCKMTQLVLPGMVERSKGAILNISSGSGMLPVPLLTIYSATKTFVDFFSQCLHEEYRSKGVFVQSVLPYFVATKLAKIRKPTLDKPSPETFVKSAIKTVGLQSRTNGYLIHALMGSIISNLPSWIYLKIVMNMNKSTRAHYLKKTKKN
Put plainly: Inhibition of 17beta-HSD12 over-expressed in intact HEK293 cells at 10 uM.
Settings: not given
The class given is cell-based. Summed up:
(§6)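 Transfected HEK-293 cells expressing type 12 17β-HSD were plated at 1.5×10^5 cells/well. Inhibitor in ethanol plus [4-14C]-E1 (60 nM) were added in fresh medium for 24 h. E1 to E2 conversion was quantified after steroid extraction. Values are the mean of two experiments in triplicate, SD < ±5%.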
Molecule `CCCCN(C)C(=O)CCCCCS[C@@H]1C[C@@H]2[C@H](CC[C@]3(C)[C@@H](O)CC[C@@H]23)c2ccc(O)cc21` had an inhibition of 22%.

The target in another assay is T2, 3-keto-steroid reductase/17-beta-hydroxysteroid dehydrogenase 7 (Homo sapiens). Put plainly: Inhibition of 17beta-HSD7 over-expressed in intact HEK293 cells at 10 uM. The assay is classed as cell-based.
Settings: not given
Summed up: as §5
As to `CCCCN(C)C(=O)CCCCCS[C@@H]1C[C@@H]2[C@H](CC[C@]3(C)[C@@H](O)CC[C@@H]23)c2ccc(O)cc21`, the inhibition worked out at 25%.

A further assay deals with T1, 17-beta-hydroxysteroid dehydrogenase type 1 (Homo sapiens). Put plainly: Inhibition of 17beta-HSD1 over-expressed in intact T47D cells at 0.1 uM. The class given is cell-based.
Settings: not given
The gist of the method:
as §1
As to `CCCCN(C)C(=O)CCCCCS[C@@H]1C[C@@H]2[C@H](CC[C@]3(C)[C@@H](O)CC[C@@H]23)c2ccc(O)cc21`, the inhibition turned out to be 31%.

For a further assay, the system named is T47D. Put plainly: Increase in cell growth of estrogen-starved ER expressing T47D cells at 0.01 uM relative to control after 10 days.
Settings: not given
The assay is classed as functional, Homo sapiens. Summed up:
as §2
Turning to `CCCCN(C)C(=O)CCCCCS[C@@H]1C[C@@H]2[C@H](CC[C@]3(C)[C@@H](O)CC[C@@H]23)c2ccc(O)cc21`, the Activity is reported as 2.3.

In the next assay the target is T3, Very-long-chain 3-oxoacyl-CoA reductase (Homo sapiens). Put plainly: Inhibition of 17beta-HSD12 over-expressed in intact HEK293 cells at 1 uM. The assay is classed as cell-based.
Settings: not given
The gist of the method: as §6
Molecule `CCCCN(C)C(=O)CCCCCS[C@@H]1C[C@@H]2[C@H](CC[C@]3(C)[C@@H](O)CC[C@@H]23)c2ccc(O)cc21` displayed an inhibition of 0%.
